In ChEMBL document CHEMBL1157912, “Impact of nature and length of linker incorporated in agonists on toll-like receptor 9-mediated immune responses” (J Med Chem, 2010):
Active and inactive are the calls of the source.

Key:
[1] = target: T1, Toll-like receptor 9 (Mus musculus) (UniProt Q9EQU3); assay: Induction of TLR9-mediated IL6 production in C57BL/6 mouse spleen cells after 24 hrs by ELISA; type: cell-based
T1 sequence (whole entry): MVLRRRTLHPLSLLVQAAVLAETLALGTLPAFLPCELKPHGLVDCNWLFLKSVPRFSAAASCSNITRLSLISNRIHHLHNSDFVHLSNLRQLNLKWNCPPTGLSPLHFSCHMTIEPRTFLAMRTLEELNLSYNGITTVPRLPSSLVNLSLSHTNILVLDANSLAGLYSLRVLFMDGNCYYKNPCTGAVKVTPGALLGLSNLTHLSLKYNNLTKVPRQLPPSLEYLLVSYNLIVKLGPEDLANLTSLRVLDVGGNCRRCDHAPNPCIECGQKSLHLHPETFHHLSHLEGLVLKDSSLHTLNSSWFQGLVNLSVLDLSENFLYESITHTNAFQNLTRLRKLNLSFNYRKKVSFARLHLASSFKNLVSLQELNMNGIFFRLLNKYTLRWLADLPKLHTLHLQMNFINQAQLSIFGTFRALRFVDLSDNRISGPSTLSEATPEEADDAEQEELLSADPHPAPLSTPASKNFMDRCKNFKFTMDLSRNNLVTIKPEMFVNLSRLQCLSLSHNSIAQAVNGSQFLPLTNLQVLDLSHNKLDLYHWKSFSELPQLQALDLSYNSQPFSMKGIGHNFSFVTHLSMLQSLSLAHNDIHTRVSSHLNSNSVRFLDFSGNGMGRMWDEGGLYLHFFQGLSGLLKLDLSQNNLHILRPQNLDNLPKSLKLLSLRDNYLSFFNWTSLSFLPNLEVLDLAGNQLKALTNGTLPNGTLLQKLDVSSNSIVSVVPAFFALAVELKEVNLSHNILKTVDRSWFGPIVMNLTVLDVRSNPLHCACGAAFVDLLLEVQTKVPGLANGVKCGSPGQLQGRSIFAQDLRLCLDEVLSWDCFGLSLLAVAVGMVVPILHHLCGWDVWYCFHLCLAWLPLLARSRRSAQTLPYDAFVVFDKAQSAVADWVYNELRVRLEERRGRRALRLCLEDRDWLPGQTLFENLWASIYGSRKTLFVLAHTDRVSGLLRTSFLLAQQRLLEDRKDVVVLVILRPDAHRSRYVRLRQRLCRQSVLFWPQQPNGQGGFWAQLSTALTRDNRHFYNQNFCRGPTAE
Summary of the method: (§1)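 C57BL/6 mouse spleen cells were cultured with agonists at 0.1, 0.3, 1, 3 and 10 μg/mL for 24 h. Secreted IL-12 and IL-6 in the supernatants were measured by ELISA. Values are averages of triplicate wells from one representative of at least two independent experiments.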

[2] = target: T1, Toll-like receptor 9 (Mus musculus); assay: Induction of TLR9-mediated IL12 production in C57BL/6 mouse spleen cells after 24 hrs by ELISA; type: cell-based; summary of the method: as §1
Mus musculus = assay: Immunostimulatory activity in C57BL/6 mouse assessed as increase in serum IL12 level at 1 mg/kg, sc after 2 hrs by ELISA; type: functional, organism-based; parameters: dose 1 mg/kg
Summary of the method: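 Female C57BL/6 mice (n=3) received a single subcutaneous agonist dose of 1 mg/kg. Blood was taken by retro-orbital bleeding 2 h later, and serum IL-12 was measured by sandwich ELISA. Values are the mean of three mice ± SD.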

[3] = target: T1, Toll-like receptor 9 (Mus musculus); assay: Activation of mouse TLR9 expressed in HEK293 cells assessed as induction of NF-kappaB activity after 18 hrs by SEAP assay; type: cell-based
Summary of the method: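 HEK293 cells stably expressing mouse TLR9 were grown in DMEM with 10% heat-inactivated FBS. At 80% confluence they were transiently transfected with a SEAP reporter plasmid (100 ng/well, lipofectamine) for 6 h. Medium was then replaced and agonists were added for 18 h. Supernatant SEAP was read with QuantiBlue substrate at 620-645 nm. Results are expressed as fold NF-κB activity over PBS control.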

[4] = target: T2, Toll-like receptor 9 (Homo sapiens) (UniProt Q9NR96); assay: Induction of TLR9-mediated human B cell proliferation assessed as [3H]thymidine uptake after 56 hrs by scintillation counting
T2 sequence (whole entry): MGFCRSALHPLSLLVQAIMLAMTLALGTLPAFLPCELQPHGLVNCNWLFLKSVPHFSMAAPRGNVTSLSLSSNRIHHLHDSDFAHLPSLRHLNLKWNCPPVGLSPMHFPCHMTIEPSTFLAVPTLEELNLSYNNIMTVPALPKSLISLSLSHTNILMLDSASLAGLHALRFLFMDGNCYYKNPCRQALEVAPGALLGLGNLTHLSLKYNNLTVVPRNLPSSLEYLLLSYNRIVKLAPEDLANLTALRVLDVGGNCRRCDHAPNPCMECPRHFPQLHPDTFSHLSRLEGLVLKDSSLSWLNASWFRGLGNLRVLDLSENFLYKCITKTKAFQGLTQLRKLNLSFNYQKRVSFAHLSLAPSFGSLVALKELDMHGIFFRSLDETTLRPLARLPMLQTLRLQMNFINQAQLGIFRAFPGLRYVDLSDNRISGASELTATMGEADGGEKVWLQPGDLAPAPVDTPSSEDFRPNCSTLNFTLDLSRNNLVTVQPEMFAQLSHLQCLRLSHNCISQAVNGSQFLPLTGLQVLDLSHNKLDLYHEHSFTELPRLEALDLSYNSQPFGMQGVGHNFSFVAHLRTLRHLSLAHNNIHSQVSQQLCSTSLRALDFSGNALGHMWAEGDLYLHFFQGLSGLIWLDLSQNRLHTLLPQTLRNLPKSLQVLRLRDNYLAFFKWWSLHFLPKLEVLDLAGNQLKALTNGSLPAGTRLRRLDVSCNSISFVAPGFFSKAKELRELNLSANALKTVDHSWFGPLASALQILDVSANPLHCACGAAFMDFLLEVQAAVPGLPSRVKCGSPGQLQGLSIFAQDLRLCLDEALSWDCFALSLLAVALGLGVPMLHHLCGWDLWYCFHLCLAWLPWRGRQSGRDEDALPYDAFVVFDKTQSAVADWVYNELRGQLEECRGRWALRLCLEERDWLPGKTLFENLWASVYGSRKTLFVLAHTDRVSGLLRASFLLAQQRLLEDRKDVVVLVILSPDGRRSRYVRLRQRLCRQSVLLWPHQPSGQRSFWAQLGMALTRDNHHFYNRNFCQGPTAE
Summary of the method: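 B cells were purified from human PBMCs (healthy volunteers), about 1 × 10⁵ cells, and stimulated with various agonist concentrations for 56 h. Cells were then pulsed with 0.75 μCi [³H]-thymidine and harvested 16 h later. Incorporation was counted by scintillation and reported as cpm.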

Measured: Activity

Cc1cn([C@H]2C[C@H](OCCn3c(=O)n(CCO)c(=O)n(CCOP(=O)(S)O[C@H]4C[C@H](n5cc(C)c(=O)[nH]c5=O)O[C@@H]4COP(=O)(S)O[C@H]4[C@@H](O)[C@H](n5ccc(N)nc5=O)O[C@@H]4COP(=O)(S)O[C@H]4C[C@H](n5cc(C)c(=O)[nH]c5=O)O[C@@H]4COP(=O)(S)O[C@H]4C[C@H](n5cc(C)c(=O)[nH]c5=O)O[C@@H]4COP(=O)(S)O[C@H]4C[C@H](n5ccc6c(=O)[nH]c(N)nc65)O[C@@H]4COP(=O)(S)O[C@H]4[C@@H](O)[C@H](n5ccc(N)nc5=O)O[C@@H]4COP(=O)(S)O[C@H]4C[C@H](n5cc(C)c(=O)[nH]c5=O)O[C@@H]4COP(=O)(S)O[C@H]4[C@@H](O)[C@H](n5cnc6c(=O)[nH]c(N)nc65)O[C@@H]4COP(=O)(S)O[C@H]4C[C@H](n5cc(C)c(=O)[nH]c5=O)O[C@@H]4COP(=O)(S)O[C@H]4[C@@H](O)[C@H](n5ccc(N)nc5=O)O[C@@H]4COP(=O)(S)O[C@H]4C[C@H](n5cc(C)c(=O)[nH]c5=O)O[C@@H]4CO)c3=O)[C@@H](COP(=O)(S)O[C@H]3[C@@H](O)[C@H](n4ccc(N)nc4=O)O[C@@H]3COP(=O)(S)O[C@H]3C[C@H](n4cc(C)c(=O)[nH]c4=O)O[C@@H]3COP(=O)(S)O[C@H]3C[C@H](n4cc(C)c(=O)[nH]c4=O)O[C@@H]3COP(=O)(S)O[C@H]3C[C@H](n4ccc5c(=O)[nH]c(N)nc54)O[C@@H]3COP(=O)(S)O[C@H]3[C@@H](O)[C@H](n4ccc(N)nc4=O)O[C@@H]3COP(=O)(S)O[C@H]3C[C@H](n4cc(C)c(=O)[nH]c4=O)O[C@@H]3COP(=O)(S)O[C@H]3[C@@H](O)[C@H](n4cnc5c(=O)[nH]c(N)nc54)O[C@@H]3COP(=O)(S)O[C@H]3C[C@H](n4cc(C)c(=O)[nH]c4=O)O[C@@H]3COP(=O)(S)O[C@H]3[C@@H](O)[C@H](n4ccc(N)nc4=O)O[C@@H]3COP(=O)(S)O[C@H]3C[C@H](n4cc(C)c(=O)[nH]c4=O)O[C@@H]3CO)O2)c(=O)[nH]c1=O (stereo not given in full)
active: [1] Dose-dependent effect | [2] Dose-dependent effect | Mus musculus | [3] Dose-dependent effect | [4] Dose-dependent effect
